Measurements reported in ChEMBL document CHEMBL4138185, “Investigation of the Physical and Bioactive Properties of Bromo- and Iodo-Containing Sponge-Derived Compounds Possessing an Oxyphenylethanamine Core” (J Nat Prod, 2017).
The source made the active and inactive calls. The calls are words filed in the database; no cut-off is given here.

How the values were obtained:
[1] = tested on: Yersinia pseudotuberculosis; assay: Inhibition of wild-type Yersinia pseudotuberculosis T3SS-mediated YopE secretion at 30 uM after 2 hrs under low calcium medium by SDS-PAGE analysis relative to control
[2] = tested on: Yersinia pseudotuberculosis; assay: Growth inhibition of wild-type Yersinia pseudotuberculosis at 60 uM measured at 1 hr interval for 15 hrs; format: organism-based; conditions: in vivo
Summary of the method: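 Wild-type Y. pseudotuberculosis grown at room temperature in 2×YT with test agent at 60 μM, kanamycin at 50 μg/mL, or DMSO. Absorbance at 600 nm read every hour over 15 h as the growth measure.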

[3] = tested on: Yersinia pseudotuberculosis; assay: Toxicity against wild-type Yersinia pseudotuberculosis at 60 uM measured after 15 hrs by MTT assay; format: organism-based; conditions: in vivo
Summary of the method: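 Wild-type Y. pseudotuberculosis grown at room temperature in 2×YT with test agent at 60 μM, kanamycin at 50 μg/mL, or DMSO. MTT added after 15 h; absorbance at 570 nm used as the metabolic activity read-out.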

[4] = tested on: Pseudomonas aeruginosa PA103; assay: Inhibition of Pseudomonas aeruginosa PA103 T3SS-mediated ExoU secretion at 60 uM after 3 hrs under low calcium medium by SDS-PAGE analysis relative to control
[5] = tested on: Yersinia pseudotuberculosis; assay: Inhibition of wild-type Yersinia pseudotuberculosis T3SS-mediated YopE secretion at 60 uM after 2 hrs under low calcium medium by SDS-PAGE analysis relative to control
[6] = tested on: Yersinia pseudotuberculosis; assay: Inhibition of wild-type Yersinia pseudotuberculosis T3SS-mediated YopE secretion at 120 uM after 2 hrs under low calcium medium by SDS-PAGE analysis relative to control
[7] = tested on: Yersinia pseudotuberculosis; assay: Inhibition of wild-type Yersinia pseudotuberculosis T3SS-mediated YopE secretion at 71 uM after 2 hrs under low calcium medium by SDS-PAGE analysis relative to control

SMILES | inhibition [1] [%] | growth inhibition (GI) [2] | Activity [3] | inhibition [4] | inhibition [5] [%] | inhibition [6] [%] | inhibition [7] [%]
CCC(=O)N(C)CCc1ccc(OCCCN(C)C(=O)Cc2ccc(O)cc2)c(Br)c1 | > 50 | Non-Toxic | Non-Toxic | inactive | – | – | –
CCC(=O)N(C)CCc1ccc(OCCCNC(=O)Cc2ccc(O)cc2)c(Br)c1 | – | Non-Toxic | Non-Toxic | inactive | > 50 | – | –
COc1c(Br)cc(CC(O)C(=O)NCCc2ccc(O)c(Br)c2)cc1Br (centres undefined) | > 50 | Non-Toxic | Non-Toxic | inactive | – | – | –
CCC(=O)N(C)CCc1cc(Br)c(OCCCNC(=O)Cc2ccc(O)cc2)c(Br)c1 | – | Non-Toxic | Non-Toxic | inactive | – | > 50 | –
CCC(=O)N(C)CCc1cc(Br)c(OCCCNC(=O)Cc2ccc(O)cc2)c(I)c1 | > 50 | Non-Toxic | Non-Toxic | inactive | – | – | –
COc1c(Br)cc(CC(O)C(=O)NCCc2ccc(O)c(I)c2)cc1Br (centres undefined) | – | Non-Toxic | Non-Toxic | inactive | > 50 | – | –
C/C=C(\C)[C@H](O)[C@H](C)/C=C(C)/C=C/C/C(C)=C/Cc1nc(OC)c(OC)c(O)c1C | – | – | – | – | – | – | > 50
CCC(=O)N(C)CCc1ccc(OCCCNC(=O)Cc2ccc(O)cc2)c(I)c1 | – | Non-Toxic | Non-Toxic | inactive | – | > 50 | –
